ChEMBL document CHEMBL1154075, “Synthesis and biological evaluation of (11)C-labeled beta-galactosyl triazoles as potential PET tracers for in vivo LacZ reporter gene imaging” (Bioorg Med Chem, 2009)
Values joined by “and” are separate entries in the source; they are usually repeats but may differ in a detail not shown here. Equal values may be shown once.

What was measured:
[1] = Octanol-phosphate buffer partition coefficient, log P of the compound; type: physicochemical
In short: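 About 555 kBq of purified tracer was added to 2 mL n-octanol and 2 mL 0.025 M sodium phosphate pH 7.4. The mixture was vortexed 2 min at room temperature and centrifuged 5 min at 1837 g. Aliquots of each phase were weighed and gamma counted. P was taken as cpm/mL in octanol over cpm/mL in buffer, after density correction. At least triplicate.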

[2] = Biodistribution in NMRI mouse urine at 37 MBq/ml, iv after 2 mins; type: ADME, organism-based; conditions: in vivo
In short: (§1)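 Male NMRI mice under isoflurane received 0.1 mL of about 37 MBq/mL tracer iv in saline (ethanol <10%). Decapitated at 2 or 60 min, n = 4 per time point. Radioactivity counted in a NaI(Tl) well counter and expressed as %ID, i.e. cpm in organ over total cpm recovered. Mean ± SD.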

[3] = test system: Kidney; experiment: Biodistribution in NMRI mouse kidney assessed per gram of tissue at 37 MBq/ml, iv after 2 mins; type: ADME, organism-based; conditions: in vivo
In short: (§2)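 Male NMRI mice (35–45 g), isoflurane-anaesthetised (2.5% in O2), given 0.1 mL tracer at about 37 MBq/mL in 0.9% NaCl (ethanol <10%) via tail vein. Killed by decapitation at 2 or 60 min p.i., n = 4 per time point. Blood and organs weighed, gamma counted and background corrected. Expressed as %ID/g; blood mass taken as 7% of body mass. Mean ± SD.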

[4] = test system: Liver; experiment: Biodistribution in NMRI mouse liver assessed per gram of tissue at 37 MBq/ml, iv after 2 mins; type: ADME, organism-based; conditions: in vivo; in short: as §2
[5] = test system: Stomach; experiment: Biodistribution in NMRI mouse stomach assessed per gram of tissue at 37 MBq/ml, iv after 2 mins; type: ADME, organism-based; conditions: in vivo; in short: as §2
[6] = Biodistribution in NMRI mouse carcass at 37 MBq/ml, iv after 2 mins; type: ADME, organism-based; conditions: in vivo; in short: as §1
[7] = Biodistribution in NMRI mouse urine at 37 MBq/ml, iv after 60 mins; type: ADME, organism-based; conditions: in vivo, 1 h; in short: as §1
[8] = test system: Kidney; experiment: Biodistribution in NMRI mouse kidney assessed per gram of tissue at 37 MBq/ml, iv after 60 mins; type: ADME, organism-based; conditions: in vivo, 1 h; in short: as §2
[9] = test system: Liver; experiment: Biodistribution in NMRI mouse liver assessed per gram of tissue at 37 MBq/ml, iv after 60 mins; type: ADME, organism-based; conditions: in vivo, 1 h; in short: as §2
[10] = Biodistribution in NMRI mouse spleen + pancreas assessed per gram of tissue at 37 MBq/ml, iv after 60 mins; type: ADME, organism-based; conditions: in vivo, 1 h; in short: as §2
[11] = test system: Stomach; experiment: Biodistribution in NMRI mouse stomach assessed per gram of tissue at 37 MBq/ml, iv after 60 mins; type: ADME, organism-based; conditions: in vivo, 1 h; in short: as §2
[12] = test system: Brain; experiment: Biodistribution in NMRI mouse brain assessed per gram of tissue at 37 MBq/ml, iv after 60 mins; type: ADME, organism-based; conditions: in vivo, 1 h; in short: as §2
[13] = Biodistribution in NMRI mouse carcass at 37 MBq/ml, iv after 60 mins; type: ADME, organism-based; conditions: in vivo, 1 h; in short: as §1
[14] = test system: Plasma; experiment: Metabolic stability in NMRI mouse plasma assessed as drug recovery at 18 MBq, iv after 30 mins by RP-HPLC; type: ADME, organism-based; conditions: in vivo, 0.5 h
In short: (§3)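 NMRI mice under isoflurane received about 18 MBq tracer iv and were decapitated at 10 or 30 min, n = 2. Plasma was separated from heparinised blood by centrifugation; urine was taken at 30 min by bladder voiding and mixed with authentic compound. Both were analysed by gradient RP-HPLC, fractions gamma counted, and intact tracer was expressed as % of recovered radioactivity.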

[15] = Metabolic stability in NMRI mouse urine assessed as drug recovery at 18 MBq, iv after 30 mins by RP-HPLC; type: ADME, organism-based; conditions: in vivo, 0.5 h; in short: as §3
[16] = test system: HEK293; experiment: Drug uptake in human HEK293 cells assessed as radioactivity after 120 mins; type: ADME, cell-based; conditions: hek293, 2 h
In short: (§4)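 293T cells were lentivirally transduced with LacZ or, as control, VZV-tk, and kept in DMEM/10% FCS with 1 µg/mL puromycin. 200,000 cells per well were seeded and used after 24 h. Cells received fresh medium with 1.1 MBq tracer per well for 30–120 min at 37 °C, 5% CO2. After ice-cold PBS washes, cells were lysed; lysate and supernatant were gamma counted. Result is % radioactivity in the cell fraction, triplicate means.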

[17] = target: Beta-galactosidase (Escherichia coli) (UniProt P00722); experiment: Inhibition of beta-galactosidase
[18] = target: Beta-galactosidase (Escherichia coli) (UniProt Q8VNN2); experiment: Inhibition of Escherichia coli beta-galactosidase assessed as substrate hydrolysis at 1 mg/ml after 15 mins by competitive binding assay in presence of ONPG; set-up: scale not given: the % may be the effect or the level left; conditions: tested as the 11C-labelled form
In short: (§5)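 E. coli β-gal (10 U, 149 U/mg) was incubated at 37 °C with 1 mg/mL triazole in HEPES pH 7.0 (120 mM) containing 4 mM MgSO4 and 180 mM NaCl. ONPG (1 mg in 1 mL HEPES solution) was then added. Samples taken 15 and 90 min later were analysed by RP-HPLC with UV detection.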

[19] = target: Beta-galactosidase (Escherichia coli) (UniProt Q8VNN2); experiment: Inhibition of Escherichia coli beta-galactosidase assessed as substrate hydrolysis at 1 mg/ml after 90 mins by competitive binding assay in presence of ONPG; set-up: scale not given: the % may be the effect or the level left; conditions: tested as the 11C-labelled form; in short: as §5
[20] = test system: Blood; experiment: Biodistribution in NMRI mouse blood assessed per gram of tissue at 37 MBq/ml, iv after 2 mins; type: ADME, organism-based; conditions: in vivo; in short: as §2
[21] = test system: Blood; experiment: Biodistribution in NMRI mouse blood assessed per gram of tissue at 37 MBq/ml, iv after 60 mins; type: ADME, organism-based; conditions: in vivo, 1 h; in short: as §2
[22] = test system: HEK293; experiment: Drug uptake in human HEK293 cells assessed as radioactivity after 30 mins; type: ADME, cell-based; conditions: hek293, 0.5 h; in short: as §4

Sequence of Beta-galactosidase (Escherichia coli) (UniProt Q8VNN2) (Q8VNN2 whole entry, looked up): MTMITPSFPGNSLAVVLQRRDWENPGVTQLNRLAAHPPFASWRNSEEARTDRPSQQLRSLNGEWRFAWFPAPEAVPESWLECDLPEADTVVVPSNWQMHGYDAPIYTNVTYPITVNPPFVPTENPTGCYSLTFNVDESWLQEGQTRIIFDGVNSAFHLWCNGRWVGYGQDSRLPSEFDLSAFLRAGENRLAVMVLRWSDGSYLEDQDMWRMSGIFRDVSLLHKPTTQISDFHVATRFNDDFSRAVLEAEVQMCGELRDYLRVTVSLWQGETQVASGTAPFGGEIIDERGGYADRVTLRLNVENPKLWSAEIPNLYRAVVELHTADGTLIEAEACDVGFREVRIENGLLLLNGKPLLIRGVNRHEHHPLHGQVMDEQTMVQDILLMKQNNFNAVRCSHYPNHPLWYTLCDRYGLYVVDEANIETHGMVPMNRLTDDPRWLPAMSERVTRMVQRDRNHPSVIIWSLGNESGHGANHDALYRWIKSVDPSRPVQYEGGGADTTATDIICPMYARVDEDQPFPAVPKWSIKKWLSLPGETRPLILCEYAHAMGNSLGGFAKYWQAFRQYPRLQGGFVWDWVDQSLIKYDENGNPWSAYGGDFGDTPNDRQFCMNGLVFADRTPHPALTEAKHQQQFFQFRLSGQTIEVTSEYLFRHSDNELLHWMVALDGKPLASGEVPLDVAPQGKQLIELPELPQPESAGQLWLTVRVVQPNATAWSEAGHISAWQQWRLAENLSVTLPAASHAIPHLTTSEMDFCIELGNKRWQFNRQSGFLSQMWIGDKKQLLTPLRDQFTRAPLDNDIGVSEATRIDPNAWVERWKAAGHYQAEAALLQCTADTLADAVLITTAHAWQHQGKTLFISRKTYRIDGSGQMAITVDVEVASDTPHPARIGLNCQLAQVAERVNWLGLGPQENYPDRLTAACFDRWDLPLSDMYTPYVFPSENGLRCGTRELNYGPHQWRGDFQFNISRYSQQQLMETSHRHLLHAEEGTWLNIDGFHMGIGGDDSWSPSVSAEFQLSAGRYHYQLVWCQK
Sequence of Beta-galactosidase (Escherichia coli) (UniProt P00722) (P00722 whole entry, looked up): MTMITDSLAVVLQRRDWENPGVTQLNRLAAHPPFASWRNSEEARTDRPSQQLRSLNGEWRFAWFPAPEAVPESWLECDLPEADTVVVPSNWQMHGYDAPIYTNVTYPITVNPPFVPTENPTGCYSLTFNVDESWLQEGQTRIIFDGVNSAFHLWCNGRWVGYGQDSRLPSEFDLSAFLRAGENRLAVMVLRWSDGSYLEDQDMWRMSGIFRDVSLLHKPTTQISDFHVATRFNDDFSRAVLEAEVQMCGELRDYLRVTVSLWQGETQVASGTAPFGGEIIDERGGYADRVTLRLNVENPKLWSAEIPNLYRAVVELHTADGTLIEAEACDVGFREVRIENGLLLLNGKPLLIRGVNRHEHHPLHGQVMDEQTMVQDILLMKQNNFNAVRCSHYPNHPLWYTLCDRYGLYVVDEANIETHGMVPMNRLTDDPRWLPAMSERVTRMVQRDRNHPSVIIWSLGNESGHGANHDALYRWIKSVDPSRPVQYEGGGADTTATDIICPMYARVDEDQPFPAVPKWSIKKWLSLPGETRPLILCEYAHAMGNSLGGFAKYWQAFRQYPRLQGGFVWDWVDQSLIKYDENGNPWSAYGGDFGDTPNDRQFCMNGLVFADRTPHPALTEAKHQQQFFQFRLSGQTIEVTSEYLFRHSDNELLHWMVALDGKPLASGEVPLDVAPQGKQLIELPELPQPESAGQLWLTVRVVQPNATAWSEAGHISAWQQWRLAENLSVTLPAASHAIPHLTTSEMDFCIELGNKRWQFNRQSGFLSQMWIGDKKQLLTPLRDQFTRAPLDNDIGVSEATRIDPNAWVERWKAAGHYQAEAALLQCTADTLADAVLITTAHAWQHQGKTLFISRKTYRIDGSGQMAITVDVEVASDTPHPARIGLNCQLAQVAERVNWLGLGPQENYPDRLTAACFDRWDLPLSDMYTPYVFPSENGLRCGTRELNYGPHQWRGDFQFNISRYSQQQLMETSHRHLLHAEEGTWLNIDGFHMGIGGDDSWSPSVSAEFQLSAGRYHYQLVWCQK

Compound	logP [1]	Drug uptake [2]	Drug uptake [3]	Drug uptake [4]	Drug uptake [5]	Drug uptake [6]	Drug uptake [7]	Drug uptake [8]	Drug uptake [9]	Drug uptake [10]	Drug uptake [11]	Drug uptake [12]	Drug uptake [13]	Stability [14]	Stability [15]	Drug uptake [16]	other results
[11CH3]Oc1ccc(-c2cn([C@@H]3O[C@H](CO)[C@H](O)[C@H](O)[C@H]3O)nn2)cc1	-0.1	3.1 %ID	16.1 %ID and 19.3 %ID	18.7 %ID and 8.7 %ID	0.9 %ID and 1.5 %ID	38.1 %ID	47.5 %ID	4 %ID and 4.4 %ID	13.4 %ID and 6.3 %ID	0.6 %ID and 1.7 %ID	0.9 %ID and 1.4 %ID	0 %ID and 0.3 %ID	19.6 %ID	Stable	Stable	0.4%	
OC[C@H]1O[C@@H](n2cc(-c3ccccc3)nn2)[C@H](O)[C@@H](O)[C@H]1O																	Ki [17]: 330 µM
COc1ccc(-c2cn([C@@H]3O[C@H](CO)[C@H](O)[C@H](O)[C@H]3O)nn2)cc1																	Activity [18]: 40%; Activity [19]: 70%
[11CH3]Oc1ccc2cc(-c3cn([C@@H]4O[C@H](CO)[C@H](O)[C@H](O)[C@H]4O)nn3)ccc2c1	1.4	0.1 %ID	7.2 %ID and 5.7 %ID	12.1 %ID and 25.8 %ID	1.1 %ID and 0.9 %ID	34.3 %ID	2.8 %ID	1 %ID and 1.4 %ID	7.1 %ID and 3.4 %ID	0.4 %ID and 1.2 %ID	0.4 %ID and 0.2 %ID	0 %ID and 0.2 %ID	12.2 %ID	Stable	Stable	1.4%	Drug uptake [20]: 50.9 %ID and 18.6 %ID; Drug uptake [21]: 4.2 %ID and 1.6 %ID; Drug uptake [22]: 0.6%
